Calls of active or inactive are those of the source. The calls are words filed in the database; no cut-off is given here.
What was measured:
[1] = molecular target: T1, TLR7 and TLR8 (Homo sapiens) (UniProt Q9NYK1+Q9NR97); assay: Agonist activity at TLR7/8 in human PBMCs co-cultured with primary human hepatocytes infected with HBV genotype C for 12 days assessed as increase in IL-10 levels up to 5 uM measured after 42 days
Plasma [2] = assay: Proinflammatory activity in C57BL/6J mouse plasma assessed as CXCL-1 levels at 0.3 mg/kg, po by multiplex assay (reference value: 230 pg/ml); type: functional
Liver [3] = assay: Proinflammatory activity in C57BL/6J mouse liver assessed as IL-6 levels at 1 mg/kg, po by multiplex assay (reference value: 10 pg/g); type: functional
Liver [4] = assay: Induction of IFNalpha levels in C57BL/6J mouse liver at 10 mg/kg, po by ELISA (reference value: 30 pg/g); type: functional
Liver [5] = assay: Proinflammatory activity in C57BL/6J mouse liver assessed as CXCL-1 levels at 1 mg/kg, po by multiplex assay (reference value: 25 pg/g); type: functional
Plasma [6] = assay: Upregulation of IP-10 mRNA expression levels in C57BL/6J mouse plasma at 0.3 mg/kg, po by RT-qPCR analysis (reference value: 1); type: functional
Liver [7] = assay: Proinflammatory activity in C57BL/6J mouse liver assessed as IL-6 levels at 3 mg/kg, po by multiplex assay (reference value: 10 pg/g); type: functional
[8] = molecular target: T1, TLR7 and TLR8 (Homo sapiens); assay: Agonist activity at TLR7/8 in human PBMCs co-cultured with primary human hepatocytes infected with HBV genotype C for 12 days assessed as increase in CXCL10 levels up to 5 uM measured after 42 days
Plasma [9] = assay: Anti-inflammatory activity in C57BL/6J mouse plasma assessed as IL-10 levels at 10 mg/kg, po by multiplex assay (reference value: 120 pg/ml); type: functional
Method in brief: (§1)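 Single oral gavage in 20% HP-β-CD to healthy C57BL/6 mice, groups of 15 at 0.3, 1, 3, 10 or 30 mg/kg. Three mice per group sacrificed at 0.5, 1, 2, 4 or 7 h. Plasma and liver cytokines by multiplex, maximum level reported, rounded to nearest multiple of 5.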

Liver [10] = assay: Proinflammatory activity in C57BL/6J mouse liver assessed as IL-6 levels at 30 mg/kg, po by multiplex assay (reference value: 10 pg/g); type: functional
Cynomolgus monkey [11] = assay: Induction of ISG response in cynomolgus monkey plasma assessed as upregulation of Mx1 mRNA expression at 3 mg/kg, po after 24 hrs by Fluidigm RT-qPCR analysis (reference value: 1); type: functional, Macaca fascicularis
Method in brief: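 Cynomolgus monkeys, single oral doses of 1, 3, 9 and 30 mg/kg with a planned 2-week wash-out between doses. Systemic ISG (ISG15, Mx1, OAS1) mRNA was measured by Fluidigm RT-qPCR at 1, 2, 4, 8 and 24 h postdose.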

[12] = Metabolic stability in human liver microsomes assessed as compound metabolized at 1 uM after 15 mins; type: ADME, microsome; details: read-out: Drug metabolism
Method in brief: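 Mouse (M) or human (H) liver microsomes incubated with compound at 1 μM; percent metabolized after 15 min.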

[13] = molecular target: T2, Toll-like receptor 7 (Homo sapiens) (UniProt Q9NYK1); assay: Agonist activity at human TLR7 expressed in HEK293 cells assessed as induction of receptor activation incubated for 6 hrs by NF-kappaB-luciferase reporter gene assay; type: cell-based
T2 sequence (whole entry): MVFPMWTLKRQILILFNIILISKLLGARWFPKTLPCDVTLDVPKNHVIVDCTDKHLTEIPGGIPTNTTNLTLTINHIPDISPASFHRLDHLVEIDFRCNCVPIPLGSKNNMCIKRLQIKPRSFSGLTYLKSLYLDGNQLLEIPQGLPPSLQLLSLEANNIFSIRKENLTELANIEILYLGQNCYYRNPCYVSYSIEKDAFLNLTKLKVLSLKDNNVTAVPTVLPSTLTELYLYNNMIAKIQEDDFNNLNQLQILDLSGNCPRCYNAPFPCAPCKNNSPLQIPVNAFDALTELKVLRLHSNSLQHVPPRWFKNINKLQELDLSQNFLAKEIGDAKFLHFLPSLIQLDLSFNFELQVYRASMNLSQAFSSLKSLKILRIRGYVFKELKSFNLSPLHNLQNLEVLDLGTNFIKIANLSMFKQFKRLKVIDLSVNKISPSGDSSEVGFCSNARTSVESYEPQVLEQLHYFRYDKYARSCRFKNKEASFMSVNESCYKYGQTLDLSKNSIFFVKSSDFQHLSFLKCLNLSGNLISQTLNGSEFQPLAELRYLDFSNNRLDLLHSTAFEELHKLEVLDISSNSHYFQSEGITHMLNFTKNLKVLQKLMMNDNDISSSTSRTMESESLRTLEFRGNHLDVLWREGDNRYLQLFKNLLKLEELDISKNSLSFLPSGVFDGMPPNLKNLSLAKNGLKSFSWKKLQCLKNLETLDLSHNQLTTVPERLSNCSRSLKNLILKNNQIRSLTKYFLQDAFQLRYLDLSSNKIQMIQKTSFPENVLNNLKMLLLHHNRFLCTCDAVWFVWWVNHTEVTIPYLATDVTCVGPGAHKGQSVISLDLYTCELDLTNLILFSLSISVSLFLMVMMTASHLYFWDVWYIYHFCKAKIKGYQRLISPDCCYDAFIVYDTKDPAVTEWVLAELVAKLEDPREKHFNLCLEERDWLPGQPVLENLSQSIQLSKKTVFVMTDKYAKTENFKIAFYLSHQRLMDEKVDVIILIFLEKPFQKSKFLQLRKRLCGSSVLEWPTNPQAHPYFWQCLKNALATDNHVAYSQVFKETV
Method in brief: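 HEK cell-based assay using a wild-type TLR7 expression vector; a parallel TLR8 vector construct served for selectivity. Results are expressed as lowest effective concentration (LEC), averaged over independent experiments where determined two or more times. A separate HEK 293 cytotoxicity (TOX) assay gave CC50 alongside.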

[14] = molecular target: T2, Toll-like receptor 7 (Homo sapiens); assay: Agonist activity at TLR7 in human PBMC assessed as suppression of HCV replicon replication in human HuH7 luc/neo cells harboring RNA encoding bicistronic expression construct comprising wild type HCV type 1b NS3-NS5B regions exposed to conditioned media from compound treated PBMCs after 24 hrs by luciferase reporter gene assay; type: cell-based
Method in brief: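 Human PBMCs were incubated with compound. Their medium was then transferred onto an HCV replicon system, so the antiviral read-out reflects interferon and cytokines the PBMCs induced. Values are reported as lowest effective concentration (LEC), averaged when determined in two or more independent experiments.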

Plasma [15] = assay: Effect on cytokine profile in C57BL/6J mouse plasma assessed as IFNgamma levels at 10 mg/kg, po by multiplex assay; type: functional; method in brief: as §1
[16] = Cmax in C57BL/6J mouse liver at 30 mg/kg, po by LC-MS analysis; type: ADME, organism-based; parameters: dose 30 mg/kg, route oral
Method in brief: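 Healthy C57BL/6 mice, groups of 15, given a single oral dose (0.3, 1, 3, 10 or 30 mg/kg) in 20% HP-β-CD. Blood drawn at 0.5 h. Three mice per group sacrificed at 0.5, 1, 2, 4 or 7 h, and compound in plasma and liver measured by LC−MS. Values rounded to whole numbers.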

Cynomolgus monkey [17] = assay: Anti-inflammatory activity in cynomolgus monkey plasma assessed as IL-10 levels at 9 mg/kg, po after 24 hrs by Luminex assay (reference value: 195 pg/ml); type: functional, Macaca fascicularis

CCC[C@@H](CCO)Nc1nc(N)nc2c(F)cccc12
Activity [1]: Active | Activity (Plasma [2]): 2180 pg/mL | Activity (Liver [3]): 905 pg/g | Activity (Liver [4]): 1365 pg/g | Activity (Liver [5]): 6755 pg/g | fold change (FC) (Plasma [6]): 15 | Activity (Liver [7]): 3225 pg/g | Activity [8]: Active | Activity (Plasma [9]): 29450 pg/mL | Activity (Liver [10]): 7555 pg/g | fold change (FC) (Cynomolgus monkey [11]): 50 | metabolised at 0.25 h, 1 µM [12]: 43% | MEC [13]: 0.15 µM | MEC [14]: 0.25 µM | Activity (Plasma [15]): 295 pg/mL | Cmax [16]: 7610 ng/g | Activity (Cynomolgus monkey [17]): 3785 pg/mL
